Results from ChEMBL document CHEMBL3992541, “Combined treatment with zingerone and its novel derivative synergistically inhibits TGF-β1 induced epithelial-mesenchymal transition, migration and invasion of human hepatocellular carcinoma cells” (2017).
The source made the active and inactive calls. No cut-off for these calls is given here.

Legend:
SNU-182 [1] = assay: Inhibition of TGFbeta1-induced migration in human SNU182 cells at 40 uM measured after 48 hrs in presence of zingerone by wound healing assay; format: functional, cell-based
Outline: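 Wound healing: SNU182 monolayers at about 90% confluence scratched with a pipette tip and washed. Medium with TGF-β1, with or without 40 µM mixture, then added. Wound imaged at 0 and 48 h; relative motility from cell surface area. Mean±SD of triplicates.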

SNU-182 [2] = assay: Inhibition of TGFbeta1-induced invasion in human SNU182 cells at 40 uM measured after 48 hrs in presence of zingerone by microscopic method; format: functional, cell-based
Outline: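 Matrigel invasion chamber: SNU182 cells in the inner chamber received TGF-β1 with or without the mixture for 48 h. Cells on the lower surface stained, imaged at 200×, and counted. Mean±SD of triplicates.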

[3] = molecular target: Mothers against decapentaplegic homolog 2 (Homo sapiens) (UniProt Q15796); assay: Inhibition of TGFbeta1-induced SMAD2 phosphorylation in human SNU182 cells at 20 to 40 uM preincubated for 2 hrs followed by TGFbeta1 addition measured after 48 hrs in presence of zingerone by Western blot method; format: cell-based
Mothers against decapentaplegic homolog 2 (Homo sapiens), sequence (Q15796 whole entry): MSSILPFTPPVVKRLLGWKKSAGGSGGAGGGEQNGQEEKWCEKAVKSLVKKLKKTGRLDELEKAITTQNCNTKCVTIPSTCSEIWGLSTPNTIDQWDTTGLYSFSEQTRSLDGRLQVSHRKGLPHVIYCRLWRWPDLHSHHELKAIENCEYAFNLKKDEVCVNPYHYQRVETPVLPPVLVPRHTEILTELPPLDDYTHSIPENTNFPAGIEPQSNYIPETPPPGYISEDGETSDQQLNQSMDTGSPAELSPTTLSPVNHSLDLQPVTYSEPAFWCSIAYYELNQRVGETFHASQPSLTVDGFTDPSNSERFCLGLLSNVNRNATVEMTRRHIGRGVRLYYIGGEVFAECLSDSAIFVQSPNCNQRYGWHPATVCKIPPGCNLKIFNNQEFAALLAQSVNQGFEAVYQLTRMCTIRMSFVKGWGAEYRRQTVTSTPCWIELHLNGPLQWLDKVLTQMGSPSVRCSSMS
Outline: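 SNU182 cells given the mixture (20 and 40 µM) for 2 h, then TGF-β1 5 ng/ml for 48 h. Smad2/3 phosphorylation by Western blot, with total Smad2/3 as loading control.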

SNU-182 [4] = assay: Growth inhibition of human SNU182 cells at <50 uM in presence of zingerone after 48 hrs by CCK8 assay; format: functional, cell-based
SNU-182 [5] = assay: Inhibition of TGFbeta1-induced epithelial-mesenchymal transition in human SNU182 cells assessed as reduction in upregulation of Snail expression at 12.5 uM preincubated for 2 hrs followed by TGFbeta1 addition measured after 48 hrs by Western blot method; format: functional, cell-based
Outline: (§1)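 SNU182 cells pretreated 2 h with single agents (12.5 or 40 µM) or the mixture (20 and 40 µM), then stimulated with TGF-β1 5 ng/ml for 48 h. E-cadherin and Snail protein detected by Western blot, with GAPDH as loading control.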

[6] = molecular target: Transcription factor Jun (Homo sapiens) (UniProt P05412); assay: Inhibition of TGFbeta1-induced AP-1 binding activity in human SNU182 cells at 20 to 40 uM measured after 48 hrs in presence of zingerone by luciferase reporter gene assay; format: cell-based
Transcription factor Jun (Homo sapiens), sequence (P05412 whole entry): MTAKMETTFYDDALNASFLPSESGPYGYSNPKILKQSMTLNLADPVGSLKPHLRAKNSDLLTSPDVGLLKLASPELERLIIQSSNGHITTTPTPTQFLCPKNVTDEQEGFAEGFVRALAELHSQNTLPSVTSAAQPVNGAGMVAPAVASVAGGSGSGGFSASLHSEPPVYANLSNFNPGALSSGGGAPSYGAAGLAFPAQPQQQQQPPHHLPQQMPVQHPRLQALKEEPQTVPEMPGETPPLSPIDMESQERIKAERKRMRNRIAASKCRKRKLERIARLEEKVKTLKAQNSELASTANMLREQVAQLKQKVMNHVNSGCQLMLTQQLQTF
Outline: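 SNU182 transfected with pGL4.44-AP-1-RE-Luc or empty pGL4.44, pretreated with the mixture (20 and 40 µM), then stimulated with TGF-β1 or DMSO. Luciferase reporter activity read. Mean±SD of triplicates.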

SNU-182 [7] = assay: Inhibition of TGFbeta1-induced epithelial-mesenchymal transition in human SNU182 cells assessed as reduction in MMP2 mRNA expression at 12.5 uM preincubated for 2 hrs followed by TGFbeta1 addition measured after 48 hrs by qRT-PCR method; format: functional, cell-based
Outline: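 SNU182 cells pretreated 2 h with single agents (12.5 or 40 µM) or the mixture (20 or 40 µM), then TGF-β 5 ng/ml for 48 h. MMP-2 and MMP-9 mRNA measured by RT-PCR with densitometry and by qRT-PCR, fold change by the 2^-ΔΔCt method. Mean±SD of triplicates.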

SNU-182 [8] = assay: (§2) Inhibition of TGFbeta1-induced epithelial-mesenchymal transition in human SNU182 cells assessed as reduction in upregulation of N-cadherin expression preincubated for 2 hrs followed by TGFbeta1 addition measured after 48 hrs in presence of zingerone by Western blot method; format: functional, cell-based
Outline: (§3)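 Pretreatment of SNU182 cells with the mixture at 20 and 40 µM for 2 h in serum-free medium, followed by TGF-β1 5 ng/ml for 48 h. N-cadherin and Snail detected by Western blot against GAPDH.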

SNU-182 [9] = assay: Inhibition of TGFbeta1-induced epithelial-mesenchymal transition in human SNU182 cells assessed as reduction in downregulation of E-cadherin expression preincubated for 2 hrs followed by TGFbeta1 addition measured after 48 hrs in presence of zingerone by Western blot method; format: functional, cell-based; outline: as §1
SNU-182 [10] = assay: Inhibition of TGFbeta1-induced epithelial-mesenchymal transition in human SNU182 cells assessed as reduction in upregulation of Snail expression preincubated for 2 hrs followed by TGFbeta1 addition measured after 48 hrs in presence of zingerone by Western blot method; format: functional, cell-based; outline: as §1
Homo sapiens [11] = species: Homo sapiens; assay: Inhibition of TGFbeta1-induced NF-kB binding activity in human SNU182 cells at 20 to 40 uM measured after 48 hrs in presence of zingerone by luciferase reporter gene assay; format: cell-based
Outline: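 Cells transfected with pGL4.32-NF-κB-RE-Luc or empty pGL4.32, then treated with the mixture and/or TGF-β1. Luciferase reporter activity read. Mean±SD of triplicates.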

SNU-182 [12] = assay: as §2, with “(E)-1-(9-Ethyl-9H-carbazol-3-yl)-5-(4-hydroxy-3-methoxyphenyl)pent-1-en-3-one” for “zingerone”; format: functional, cell-based; outline: as §3
[13] = molecular target: T1, NF-kappa-B inhibitor alpha (Homo sapiens) (UniProt P25963); assay: Inhibition of TGFbeta1-induced IkB-alpha phosphorylation in human SNU182 cells at 20 to 40 uM preincubated for 2 hrs followed by TGFbeta1 addition measured after 120 mins in presence of (E)-1-(9-Ethyl-9H-carbazol-3-yl)-5-(4-hydroxy-3-methoxyphenyl)pent-1-en-3-one by Western blot method; format: cell-based
T1 sequence (whole entry): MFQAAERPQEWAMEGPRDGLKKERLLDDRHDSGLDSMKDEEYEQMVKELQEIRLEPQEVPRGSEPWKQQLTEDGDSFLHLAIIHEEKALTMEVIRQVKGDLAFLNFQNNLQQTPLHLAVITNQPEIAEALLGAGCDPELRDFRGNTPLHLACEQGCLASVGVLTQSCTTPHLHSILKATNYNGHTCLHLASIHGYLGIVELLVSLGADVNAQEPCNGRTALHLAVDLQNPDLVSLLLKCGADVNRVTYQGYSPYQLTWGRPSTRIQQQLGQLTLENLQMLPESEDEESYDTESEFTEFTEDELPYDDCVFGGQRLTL
Outline: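 SNU182 cells pretreated with the mixture (20 and 40 µM) for 2 h, then exposed to TGF-β1 for 120 min. IκB protein assessed by Western blot, with GAPDH loading control.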

SNU-182 [14] = assay: Inhibition of TGFbeta1-induced epithelial-mesenchymal transition in human SNU182 cells assessed as reduction in upregulation of Snail expression at 40 uM preincubated for 2 hrs followed by TGFbeta1 addition measured after 48 hrs by Western blot method; format: functional, cell-based; outline: as §1
SNU-182 [15] = assay: Inhibition of TGFbeta1-induced epithelial-mesenchymal transition in human SNU182 cells assessed as reduction in MMP2 activity measured after 48 hrs in presence of (E)-1-(9-Ethyl-9H-carbazol-3-yl)-5-(4-hydroxy-3-methoxyphenyl)pent-1-en-3-one by gelatin zymography assay; format: functional, cell-based
Outline: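 Cells serum-starved overnight in 0.2% FBS medium, then left untreated or given TGF-β 5 ng/ml and/or the mixture for 48 h. MMP-2 and MMP-9 activity in conditioned medium determined by gelatin zymography.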

Homo sapiens [16] = species: Homo sapiens; assay: Inhibition of TGFbeta1-induced NF-kB nuclear translocation in human SNU182 cells preincubated for 2 hrs followed by TGFbeta1 addition measured after 12 hrs in presence of (E)-1-(9-Ethyl-9H-carbazol-3-yl)-5-(4-hydroxy-3-methoxyphenyl)pent-1-en-3-one by Western blot method; format: cell-based
Outline: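 Mixture added to SNU182 cells for 2 h before TGF-β1 for 12 h. Cytosolic and nuclear fractions analysed by Western blot for NF-κB, with COX4 as cytosolic and Lamin B1 as nuclear marker.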

Row | SMILES | inhibition (SNU-182 [1]) | inhibition (SNU-182 [2]) | inhibition [3] | growth inhibition (GI) (SNU-182 [4]) | inhibition (SNU-182 [5]) | inhibition [6] | inhibition (SNU-182 [7]) | inhibition (SNU-182 [8]) | inhibition (SNU-182 [9]) | inhibition (SNU-182 [10]) | inhibition (Homo sapiens [11]) | inhibition (SNU-182 [12]) | inhibition [13] | inhibition (SNU-182 [14]) | inhibition (SNU-182 [15]) | inhibition (Homo sapiens [16])
1 | CCn1c2ccccc2c2cc(/C=C/C(=O)CCc3ccc(O)c(OC)c3)ccc21 | Active | Active | Active | inactive | inactive | Active | inactive | Dose-dependent effect | Dose-dependent effect | Dose-dependent effect | Active | – | – | – | – | –
2 | COc1cc(CCC(C)=O)ccc1O | – | – | – | – | – | – | – | – | – | – | – | Dose-dependent effect | Active | inactive | Active | Dose-dependent effect
